# In ChEMBL document CHEMBL1240400, “Comparative in vitro activities of nemonoxacin (TG-873870), a novel nonfluorinated quinolone, and other quinolones against clinical isolates” (2010):
# Tests used:
# Assay type in all cases: functional
# Streptococcus viridans = experiment: Antibacterial activity against Streptococcus viridans by broth dilution method
# Procedure, shortened: (§1)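 Streptococci were tested by CLSI broth microdilution in Mueller-Hinton broth with 3% lysed horse blood, seeded from a 0.5 McFarland suspension. Incubated overnight at 35°C in ambient air, with quality control strains in each run. MIC taken over a per-agent dilution range.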
# Staphylococcus aureus [1] = experiment: Antibacterial activity against ciprofloxacin susceptible and methicillin resistant Staphylococcus aureus by broth dilution method
# Procedure, shortened: (§2)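 Clinical isolates tested by CLSI broth microdilution in panels holding serial twofold drug dilutions in cation-adjusted Mueller-Hinton broth. Final inoculum 5 × 10^5 CFU/ml was made from a 0.5 McFarland suspension. Plates were incubated overnight at 35°C in ambient air, and the MIC was read as the lowest concentration inhibiting growth. Quality control strains were included in each run.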
# Staphylococcus = experiment: Antibacterial activity against methicillin resistant coagulase negative Staphylococcus by broth dilution method
# Streptococcus pyogenes = experiment: Antibacterial activity against Streptococcus pyogenes by broth dilution method; procedure, shortened: as §1
# Enterococcus faecalis [2] = experiment: Antibacterial activity against Enterococcus faecalis by broth dilution method
# Streptococcus agalactiae = experiment: Antibacterial activity against Streptococcus agalactiae by broth dilution method; procedure, shortened: as §1
# [3] = system: Staphylococcus epidermidis; experiment: Antibacterial activity against methicillin resistant coagulase negative Staphylococcus epidermidis by broth dilution method
# Enterococcus faecalis [4] = experiment: Antibacterial activity against vancomycin resistant Enterococcus faecalis by broth dilution method
# Staphylococcus aureus [5] = experiment: Antibacterial activity against ciprofloxacin and methicillin resistant Staphylococcus aureus by broth dilution method; procedure, shortened: as §2
# Staphylococcus aureus [6] = experiment: Antibacterial activity against methicillin susceptible Staphylococcus aureus by broth dilution method
# Enterococcus faecium [7] = experiment: Antibacterial activity against Enterococcus faecium by broth dilution method; procedure, shortened: as §2
# Streptococcus pneumoniae [8] = experiment: Antibacterial activity against Levofloxacin susceptible Streptococcus pneumoniae by broth dilution method
# Procedure, shortened: (§3)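 Streptococcus pneumoniae clinical isolates tested by CLSI broth microdilution. A 0.5 McFarland suspension was diluted into Mueller-Hinton broth with 3% lysed horse blood, then tested against serial drug dilutions. Plates were incubated overnight at 35°C in ambient air, and the MIC was read as the lowest inhibitory concentration. Quality control strains were included in each run.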
# Enterococcus faecium [9] = experiment: Antibacterial activity against vancomycin resistant Enterococcus faecium by broth dilution method; procedure, shortened: as §2
# Streptococcus pneumoniae [10] = experiment: Antibacterial activity against Levofloxacin resistant Streptococcus pneumoniae by broth dilution method; procedure, shortened: as §3
# Pseudomonas aeruginosa = experiment: Antibacterial activity against Pseudomonas aeruginosa by broth dilution method
# Acinetobacter baumannii = experiment: Antibacterial activity against Acinetobacter baumannii by broth dilution method
# Procedure, shortened: (§4)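 Broth microdilution per CLSI in panels spanning a dilution range of each agent. Cation-adjusted Mueller-Hinton broth, final inoculum 5 × 10^5 CFU/ml from a 0.5 McFarland suspension. Incubated overnight at 35°C in ambient air, with quality control strains in each run. MIC reported; values at or below the lowest concentration tested are given as that concentration.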
# Enterobacter cloacae = experiment: Antibacterial activity against Enterobacter cloacae by broth dilution method
# Proteus mirabilis = experiment: Antibacterial activity against Proteus mirabilis by broth dilution method
# Klebsiella pneumoniae = experiment: Antibacterial activity against Klebsiella pneumoniae by broth dilution method; procedure, shortened: as §4
# Haemophilus influenzae = experiment: Antibacterial activity against Haemophilus influenzae by broth dilution method
# Procedure, shortened: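 Broth microdilution per CLSI using Haemophilus Test Medium broth, seeded from a 0.5 McFarland suspension. Incubated overnight at 35°C in ambient air, with quality control strains in each run. MIC read against a tested dilution range; values at the low limit are given as the lowest concentration.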
# Citrobacter freundii = experiment: Antibacterial activity against Citrobacter freundii by broth dilution method; procedure, shortened: as §4
# Escherichia coli [11] = experiment: Antibacterial activity against ciprofloxacin susceptible Escherichia coli by broth dilution method; procedure, shortened: as §4
# Escherichia coli [12] = experiment: Antibacterial activity against ciprofloxacin resistant Escherichia coli by broth dilution method; procedure, shortened: as §2
# Neisseria gonorrhoeae [13] = experiment: Antibacterial activity against moxifloxacin resistant Neisseria gonorrhoeae isolates by broth dilution method
# Procedure, shortened: (§5)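 Neisseria gonorrhoeae clinical isolates tested by CLSI broth microdilution in Mueller-Hinton broth with 3% lysed horse blood, inoculated from a 0.5 McFarland suspension. Plates were incubated overnight at 35°C in 5% CO2, and the MIC was read as the lowest inhibitory concentration. Quality control strains were included in each run.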
# Neisseria gonorrhoeae [14] = experiment: Antibacterial activity against levofloxacin resistant Neisseria gonorrhoeae isolates by broth dilution method; procedure, shortened: as §5
# Neisseria gonorrhoeae [15] = experiment: Antibacterial activity against ciprofloxacin resistant Neisseria gonorrhoeae isolates by broth dilution method; procedure, shortened: as §5
smiles,measurement,setting,value
CC(=O)NC[C@H]1CN(c2ccc(N3CCOCC3)c(F)c2)C(=O)O1 [LINEZOLID],MIC50,Streptococcus viridans,1 µg/mL
same,MIC90,Streptococcus viridans,2 µg/mL
same,MIC50,Staphylococcus aureus [1],2 µg/mL
same,MIC90,Staphylococcus aureus [1],2 µg/mL
same,MIC50,Staphylococcus,1 µg/mL
same,MIC90,Staphylococcus,2 µg/mL
same,MIC50,Streptococcus pyogenes,1 µg/mL
same,MIC90,Streptococcus pyogenes,1 µg/mL
same,MIC50,Enterococcus faecalis [2],1 µg/mL
same,MIC90,Enterococcus faecalis [2],2 µg/mL
same,MIC,Streptococcus agalactiae,1 µg/mL
same,MIC50,Streptococcus agalactiae,1 µg/mL
same,MIC90,Streptococcus agalactiae,1 µg/mL
same,MIC50,[3],1 µg/mL
same,MIC90,[3],2 µg/mL
same,MIC50,Enterococcus faecalis [4],1 µg/mL
same,MIC90,Enterococcus faecalis [4],2 µg/mL
same,MIC50,Staphylococcus aureus [5],2 µg/mL
same,MIC90,Staphylococcus aureus [5],2 µg/mL
same,MIC50,Staphylococcus aureus [6],2 µg/mL
same,MIC90,Staphylococcus aureus [6],2 µg/mL
same,MIC50,Enterococcus faecium [7],2 µg/mL
same,MIC90,Enterococcus faecium [7],2 µg/mL
same,MIC50,Streptococcus pneumoniae [8],1 µg/mL
same,MIC90,Streptococcus pneumoniae [8],1 µg/mL
same,MIC50,Enterococcus faecium [9],2 µg/mL
same,MIC90,Enterococcus faecium [9],2 µg/mL
same,MIC50,Streptococcus pneumoniae [10],1 µg/mL
same,MIC90,Streptococcus pneumoniae [10],1 µg/mL
CN(C)c1cc(NC(=O)CNC(C)(C)C)c(O)c2c1C[C@H]1C[C@H]3[C@H](N(C)C)C(O)=C(C(N)=O)C(=O)[C@@]3(O)C(O)=C1C2=O [TIGECYCLINE],MIC50,Streptococcus viridans,0.06 µg/mL
same,MIC90,Streptococcus viridans,0.12 µg/mL
same,MIC50,Pseudomonas aeruginosa,8 µg/mL
same,MIC90,Pseudomonas aeruginosa,> 8 µg/mL
same,MIC50,Staphylococcus aureus [1],0.25 µg/mL
same,MIC90,Staphylococcus aureus [1],0.25 µg/mL
same,MIC50,Acinetobacter baumannii,1 µg/mL
same,MIC90,Acinetobacter baumannii,2 µg/mL
same,MIC50,Staphylococcus,0.25 µg/mL
same,MIC90,Staphylococcus,0.5 µg/mL
same,MIC50,Streptococcus pyogenes,0.03 µg/mL
same,MIC90,Streptococcus pyogenes,0.06 µg/mL
same,MIC50,Enterobacter cloacae,0.5 µg/mL
same,MIC90,Enterobacter cloacae,2 µg/mL
same,MIC50,Proteus mirabilis,2 µg/mL
same,MIC90,Proteus mirabilis,4 µg/mL
same,MIC50,Enterococcus faecalis [2],0.25 µg/mL
same,MIC90,Enterococcus faecalis [2],0.25 µg/mL
same,MIC,Streptococcus agalactiae,0.03 µg/mL
same,MIC50,Streptococcus agalactiae,0.03 µg/mL
same,MIC90,Streptococcus agalactiae,0.06 µg/mL
same,MIC50,[3],0.25 µg/mL
same,MIC90,[3],0.5 µg/mL
same,MIC50,Klebsiella pneumoniae,0.5 µg/mL
same,MIC90,Klebsiella pneumoniae,1 µg/mL
same,MIC50,Enterococcus faecalis [4],0.25 µg/mL
same,MIC90,Enterococcus faecalis [4],0.25 µg/mL
same,MIC50,Haemophilus influenzae,0.5 µg/mL
same,MIC90,Haemophilus influenzae,1 µg/mL
same,MIC50,Staphylococcus aureus [5],0.25 µg/mL
same,MIC90,Staphylococcus aureus [5],0.5 µg/mL
same,MIC,Citrobacter freundii,0.25 µg/mL
same,MIC50,Citrobacter freundii,0.25 µg/mL
same,MIC90,Citrobacter freundii,0.5 µg/mL
same,MIC50,Staphylococcus aureus [6],0.12 µg/mL
same,MIC90,Staphylococcus aureus [6],0.25 µg/mL
same,MIC50,Enterococcus faecium [7],0.06 µg/mL
same,MIC90,Enterococcus faecium [7],0.12 µg/mL
same,MIC50,Escherichia coli [11],0.25 µg/mL
same,MIC90,Escherichia coli [11],0.5 µg/mL
same,MIC,Streptococcus pneumoniae [8],0.08 µg/mL
same,MIC50,Streptococcus pneumoniae [8],0.03 µg/mL
same,MIC90,Streptococcus pneumoniae [8],0.06 µg/mL
same,MIC50,Enterococcus faecium [9],0.06 µg/mL
same,MIC90,Enterococcus faecium [9],0.12 µg/mL
same,MIC50,Streptococcus pneumoniae [10],0.06 µg/mL
same,MIC90,Streptococcus pneumoniae [10],0.06 µg/mL
same,MIC50,Escherichia coli [12],0.25 µg/mL
same,MIC90,Escherichia coli [12],> 8 µg/mL
O=C(O)c1cn(C2CC2)c2cc(N3CCNCC3)c(F)cc2c1=O [CIPROFLOXACIN],MIC50,Streptococcus viridans,1 µg/mL
same,MIC90,Streptococcus viridans,4 µg/mL
same,MIC50,Pseudomonas aeruginosa,4 µg/mL
same,MIC90,Pseudomonas aeruginosa,> 16 µg/mL
same,MIC50,Acinetobacter baumannii,4 µg/mL
same,MIC90,Acinetobacter baumannii,> 16 µg/mL
same,MIC50,Staphylococcus,0.5 µg/mL
same,MIC90,Staphylococcus,> 16 µg/mL
same,MIC,Neisseria gonorrhoeae [13],0.5 µg/mL
same,MIC50,Streptococcus pyogenes,1 µg/mL
same,MIC90,Streptococcus pyogenes,4 µg/mL
same,MIC50,Proteus mirabilis,2 µg/mL
same,MIC90,Proteus mirabilis,> 16 µg/mL
same,MIC,Neisseria gonorrhoeae [14],1 µg/mL
same,MIC50,[3],0.5 µg/mL
same,MIC90,[3],> 16 µg/mL
same,MIC50,Klebsiella pneumoniae,4 µg/mL
same,MIC90,Klebsiella pneumoniae,> 16 µg/mL
same,MIC50,Haemophilus influenzae,0.25 µg/mL
same,MIC90,Haemophilus influenzae,16 µg/mL
same,MIC50,Citrobacter freundii,≤ 0.06 µg/mL
same,MIC90,Citrobacter freundii,2 µg/mL
same,MIC,Neisseria gonorrhoeae [15],2 µg/mL
same,MIC50,Escherichia coli [11],0.25 µg/mL
same,MIC90,Escherichia coli [11],1 µg/mL
same,MIC50,Streptococcus pneumoniae [10],> 16 µg/mL
same,MIC90,Streptococcus pneumoniae [10],> 16 µg/mL
same,MIC50,Escherichia coli [12],> 16 µg/mL
same,MIC90,Escherichia coli [12],> 16 µg/mL
